pIC50: −log10 of the molar value. The source made the active and inactive calls. The calls are words filed in the database; no cut-off is given here.

A short description of data set [1]: Metabolic stability in rat hepatocytes assessed as intrinsic clearance. In kind it is ADME, cell-based, Hepatocyte. Conditions: read-out: CLH.
The subject of data set [2] is SK-OV-3. The data set can be described thus: Antitumor activity against human SK-OV-3 cells xenografted in BALB/cA nude mouse assessed as tumor growth at 20 mg/kg, po administered once a day for 21 days and measured twice per week. It counts as functional. Conditions: dose 20 mg/kg/day; time 21 day. The method, boiled down: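 Female BALB/cA nude mice, 4–5 weeks old. SKOV-3 xenografts passaged once in vivo, then 1.5 mm³ fragments implanted s.c. in the right flank by trocar. At about 100 mm³ mice were randomized to vehicle or drug given orally once daily. Tumor size and body weight measured twice weekly; V = length × width²/2.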

Data set [3] can be described thus: Half life in rat at 10 mg/kg, po. It counts as ADME, organism-based. Conditions: in vivo. Put shortly:
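Male rats given 10 mg/kg p.o.; Cmax and terminal half-life taken from the plasma concentration–time profile.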

Data set [4] addresses T1, Phosphatidylinositol 4,5-bisphosphate 3-kinase catalytic subunit alpha isoform (Homo sapiens, UniProt P42336). The data set can be described thus: Inhibition of PI3Kalpha in human U87MG cells assessed as reduction in rhIGF1-stimulated AKT phosphorylation at Ser473 treated for 1 hr followed by incubation with IGF1 for 10 mins by western blot analysis. Conditions: U-87 MG, dose 0.01-1 µM, time 70.0 min. In kind it is cell-based. The method, boiled down: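 U87MG or Rh30 cells held 24 h in serum-free medium, exposed to compound for 1 h, then stimulated with 50 ng/ml IGF-I for 10 min. Lysates blotted for Akt, pAkt T308 and pAkt S473.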
(In western blotting, separated proteins are transferred to a membrane and probed.)

For data set [5], the target named is Voltage-gated inwardly rectifying potassium channel KCNH2 (Homo sapiens, UniProt Q12809). The data set can be described thus: Inhibition of human ERG expressed in CHO cells at holding potential of -80 mV by patch clamp assay. It counts as cell-based. The method, boiled down: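 Patch clamp on CHO cells stably expressing hERG, at room temperature. External solution (mM): 145 NaCl, 5 KCl, 2 CaCl2, 1 MgCl2, 10 HEPES, 10 glucose, pH 7.4. Pipette solution: 140 KCl, 1 MgCl2, 0.1 CaCl2, 5 EGTA, 10 HEPES, pH 7.3. Pipettes 3–5 MΩ; peak hERG current amplitude measured.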

Data set [6] is described as follows: Inhibition of human PI3K p110alpha H1047R mutant/p85alpha using PIP2 as substrate incubated for 30 mins in presence of ATP by HTRF assay. For orientation: Time-resolved FRET reads energy transfer from a long-lived donor to a nearby acceptor.
The subject of data set [7] is SK-BR-3. The data set can be described thus: Antiproliferative activity against human SK-BR-3 cells assessed as reduction in cell viability after 72 hrs by sulforhodamine B assay. Conditions: SK-BR-3, 72 h. It counts as functional, cell-based. The method, boiled down:
(§1)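 SRB assay. Exponentially growing cells seeded at 3000–5000/well, compounds added serially diluted after 24 h, cultured 72 h. Cells fixed with 10% TCA, stained with SRB, dye dissolved in 10 mM Tris-HCl, absorbance read at 560 nm. Inhibition = (ODcontrol − ODtreated)/ODcontrol × 100%. IC50 is the mean of at least three independent tests.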
(Sulforhodamine B stains cellular protein and so reports cell mass.)

Data set [8] in a line: Metabolic stability in cynomolgus monkey hepatocytes assessed as intrinsic clearance. Conditions: read-out: CLH. In kind it is ADME, cell-based, Macaca fascicularis, Hepatocyte.
Data set [9] concerns the target Phosphatidylinositol 4,5-bisphosphate 3-kinase catalytic subunit gamma isoform (Homo sapiens) (UniProt P48736). The data set can be described thus: Inhibition of PI3Kgamma (unknown origin) transfected in human Rh30 cells assessed as reduction in AKT phosphorylation at Thr308 residue at 10XIC50 by western blot analysis. It counts as cell-based. Put shortly:
(§2)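 Rh30 cells ectopically expressing membrane-anchored, N-terminally myristoylated, constitutively active p110α, β, γ or δ. Akt phosphorylation assessed by Western blot; lysates made in RIPA buffer, equal protein heated at 95 °C for 10 min in SDS loading buffer.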

The test system of data set [10] is SJRH30. The data set can be described thus: Antiproliferative activity against human Rh30 cells assessed as reduction in cell viability after 72 hrs by sulforhodamine B assay. It counts as functional, cell-based. Conditions: SJRH30, 72 h. Put shortly: as §1
The species entered for data set [11] is Homo sapiens. The data set can be described thus: Selectivity index, ratio of IC50 for human PI3Kgamma R459Q mutant to IC50 for human PI3Kalpha by HTRF assay. The method, boiled down: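 The PI3K isoforms were assayed with an HTRF kit. Each enzyme was incubated in assay buffer containing 10 μM PIP2, and the reaction was started with ATP and run 30 min at room temperature. Stop solution and detection mix were then added and light emission was read. IC50 values were averages of at least 3 separate determinations, and each index is the ratio of IC50 values.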

Data set [12] deals with T1, Phosphatidylinositol 4,5-bisphosphate 3-kinase catalytic subunit alpha isoform. The data set can be described thus: Inhibition of PI3Kalpha (unknown origin) transfected in human Rh30 cells assessed as reduction in AKT phosphorylation at Thr308 residue at 14 nM by western blot analysis. It counts as cell-based. The method, boiled down:
as §2

Data set [13] can be described thus: Metabolic stability in cynomolgus monkey hepatocytes assessed as half life. In kind it is ADME, cell-based, Macaca fascicularis, Hepatocyte.
Data set [14] in a line: Metabolic stability in human hepatocytes assessed as intrinsic clearance. Conditions: read-out: CLH. It counts as ADME, cell-based, Hepatocyte.
In data set [15] the test system is PC-3. The data set can be described thus: Antiproliferative activity against human PC-3 cells assessed as reduction in cell viability after 72 hrs by sulforhodamine B assay. In kind it is functional, cell-based. Conditions: PC-3, 72 h. The method, boiled down: as §1
A short description of data set [16]: Tmax in rat at 10 mg/kg, po. In kind it is ADME, organism-based. Conditions: in vivo. Put shortly: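 Male rats were dosed orally at 10 mg/kg, with a parallel i.v. arm at 5 mg/kg. Plasma PK parameters were derived, including Cmax, Tmax, T1/2 and AUC0-∞, with oral bioavailability (F) reported against the i.v. arm.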
Data set [17] concerns the target Phosphatidylinositol 4,5-bisphosphate 3-kinase catalytic subunit delta isoform (Homo sapiens) (UniProt O00329). The data set can be described thus: Inhibition of PI3Kdelta (unknown origin) transfected in human Rh30 cells assessed as reduction in AKT phosphorylation at Ser473 residue at 10XIC50 by western blot analysis. In kind it is cell-based. The method, boiled down: as §2

A short description of data set [18]: AUC (0 to infinity) in rat at 10 mg/kg, po. It counts as ADME, organism-based. Also noted: route oral, time infinity, dose 10 mg/kg. Conditions: in vivo. Put shortly:
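Male rats dosed orally at 10 mg/kg; plasma exposure followed to give AUC0-∞ (i.v. arm at 5 mg/kg run alongside).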

Data set [19] deals with CYP450 (isoform not stated) (Homo sapiens, UniProt P04798+P05177+P05181+P08684+P10632+P10635+P11509+P11712+P13584+P20813+P20815+P20853+P24462+P24903+P33260+P33261+P51589+P78329+P98187+Q02928+Q08477+Q16678+Q16696+Q5TCH4+Q6VVX0+Q7Z449+Q8TAV3+Q96SQ9+Q9HB55). The data set can be described thus: Inhibition of CYP450 (unknown origin). It counts as ADME, protein assay.
The nature of data set [20]: Toxicity in BALB/cA nude mouse xenografted with human SK-OV-3 cells assessed as changes in body weight at 5 to 20 mg/kg, po administered once a day for 21 days and measured twice per week. In kind it is organism-based. Conditions: in vivo, 504 h, dose 5-20 mg/kg/day, time 21 day. The method, boiled down:
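Female BALB/cA nude mice, 4–5 weeks old, received s.c. passaged SKOV-3 tumor fragments (1.5 mm³) in the right flank. At about 100 mm³ they were randomized to oral vehicle or compound once daily for 21 days. Body weight was measured individually twice per week.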

Data set [21] deals with T1, Phosphatidylinositol 4,5-bisphosphate 3-kinase catalytic subunit alpha isoform. The data set can be described thus: Inhibition of human PI3Kalpha using PIP2 as substrate in presence of ATP measured after 30 mins by HTRF assay. The method, boiled down: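 HTRF kit assay. Enzyme incubated with 10 μM PIP2; reaction started by adding ATP and run 30 min at room temperature, then stop solution and detection mix added and luminescence read. Compounds kept as 10 mM DMSO stocks.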

Data set [22] has as its system SK-OV-3. The data set can be described thus: Antiproliferative activity against human SK-OV-3 cells assessed as reduction in cell viability after 72 hrs by sulforhodamine B assay. It counts as functional, cell-based. Conditions: SK-OV-3, 72 h. The method, boiled down:
as §1

T1 sequence (P42336 whole entry, canonical isoform): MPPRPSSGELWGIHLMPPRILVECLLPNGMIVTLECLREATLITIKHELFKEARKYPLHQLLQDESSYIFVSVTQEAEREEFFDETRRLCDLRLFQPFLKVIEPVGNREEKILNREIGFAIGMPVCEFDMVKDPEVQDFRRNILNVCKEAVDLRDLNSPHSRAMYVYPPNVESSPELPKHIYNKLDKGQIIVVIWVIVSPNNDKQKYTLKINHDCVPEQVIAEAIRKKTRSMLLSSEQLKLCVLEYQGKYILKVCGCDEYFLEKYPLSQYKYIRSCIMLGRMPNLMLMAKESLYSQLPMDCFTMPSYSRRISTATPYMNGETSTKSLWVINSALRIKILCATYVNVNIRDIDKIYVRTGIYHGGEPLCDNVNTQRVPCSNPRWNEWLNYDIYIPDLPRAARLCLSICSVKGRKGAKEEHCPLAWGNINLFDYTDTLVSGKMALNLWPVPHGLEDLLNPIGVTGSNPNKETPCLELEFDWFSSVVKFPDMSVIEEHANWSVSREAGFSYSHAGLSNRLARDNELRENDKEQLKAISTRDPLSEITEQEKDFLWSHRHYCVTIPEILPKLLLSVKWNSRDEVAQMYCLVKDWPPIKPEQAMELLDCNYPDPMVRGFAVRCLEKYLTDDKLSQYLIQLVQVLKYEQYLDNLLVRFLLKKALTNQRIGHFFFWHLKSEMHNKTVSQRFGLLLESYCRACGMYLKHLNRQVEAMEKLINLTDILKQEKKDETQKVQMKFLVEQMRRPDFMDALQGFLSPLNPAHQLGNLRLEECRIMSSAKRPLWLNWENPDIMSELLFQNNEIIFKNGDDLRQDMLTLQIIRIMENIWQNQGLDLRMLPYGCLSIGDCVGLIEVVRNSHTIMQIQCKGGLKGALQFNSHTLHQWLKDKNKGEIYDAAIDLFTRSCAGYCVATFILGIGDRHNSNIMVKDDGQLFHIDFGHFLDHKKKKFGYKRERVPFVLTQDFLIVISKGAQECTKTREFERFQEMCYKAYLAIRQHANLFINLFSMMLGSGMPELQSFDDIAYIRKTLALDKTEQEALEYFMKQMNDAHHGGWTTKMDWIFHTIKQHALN
Phosphatidylinositol 4,5-bisphosphate 3-kinase catalytic subunit gamma isoform (Homo sapiens), sequence (P48736 whole entry, looked up, canonical isoform): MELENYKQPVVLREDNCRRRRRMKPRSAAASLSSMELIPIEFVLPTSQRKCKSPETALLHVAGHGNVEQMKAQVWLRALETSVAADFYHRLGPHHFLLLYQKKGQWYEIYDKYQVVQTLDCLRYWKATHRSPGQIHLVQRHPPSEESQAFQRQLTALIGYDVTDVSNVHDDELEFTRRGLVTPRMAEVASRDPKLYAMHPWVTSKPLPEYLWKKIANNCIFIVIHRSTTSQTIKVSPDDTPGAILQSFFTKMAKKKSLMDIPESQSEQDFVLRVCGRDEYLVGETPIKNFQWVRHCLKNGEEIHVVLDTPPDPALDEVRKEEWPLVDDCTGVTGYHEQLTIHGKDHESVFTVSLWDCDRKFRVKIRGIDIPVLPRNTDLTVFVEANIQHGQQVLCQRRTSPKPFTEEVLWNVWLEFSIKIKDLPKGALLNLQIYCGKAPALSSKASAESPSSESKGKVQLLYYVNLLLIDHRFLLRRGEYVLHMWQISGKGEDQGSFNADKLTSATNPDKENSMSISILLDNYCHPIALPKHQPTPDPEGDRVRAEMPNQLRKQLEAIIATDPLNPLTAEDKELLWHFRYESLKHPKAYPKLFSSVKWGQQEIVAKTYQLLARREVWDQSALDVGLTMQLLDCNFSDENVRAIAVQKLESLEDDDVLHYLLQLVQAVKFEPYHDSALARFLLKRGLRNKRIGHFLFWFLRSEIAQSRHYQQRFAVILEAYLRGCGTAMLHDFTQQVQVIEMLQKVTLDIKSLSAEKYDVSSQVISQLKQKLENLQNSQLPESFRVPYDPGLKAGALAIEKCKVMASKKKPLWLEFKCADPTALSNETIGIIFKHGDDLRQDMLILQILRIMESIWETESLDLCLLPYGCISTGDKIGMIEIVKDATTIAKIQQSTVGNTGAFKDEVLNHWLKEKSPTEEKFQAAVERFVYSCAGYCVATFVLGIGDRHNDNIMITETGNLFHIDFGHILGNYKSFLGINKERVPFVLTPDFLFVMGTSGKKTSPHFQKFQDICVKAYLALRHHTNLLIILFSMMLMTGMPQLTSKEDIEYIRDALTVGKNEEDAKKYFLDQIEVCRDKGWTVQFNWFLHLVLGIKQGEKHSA
Voltage-gated inwardly rectifying potassium channel KCNH2, sequence (Q12809 whole entry): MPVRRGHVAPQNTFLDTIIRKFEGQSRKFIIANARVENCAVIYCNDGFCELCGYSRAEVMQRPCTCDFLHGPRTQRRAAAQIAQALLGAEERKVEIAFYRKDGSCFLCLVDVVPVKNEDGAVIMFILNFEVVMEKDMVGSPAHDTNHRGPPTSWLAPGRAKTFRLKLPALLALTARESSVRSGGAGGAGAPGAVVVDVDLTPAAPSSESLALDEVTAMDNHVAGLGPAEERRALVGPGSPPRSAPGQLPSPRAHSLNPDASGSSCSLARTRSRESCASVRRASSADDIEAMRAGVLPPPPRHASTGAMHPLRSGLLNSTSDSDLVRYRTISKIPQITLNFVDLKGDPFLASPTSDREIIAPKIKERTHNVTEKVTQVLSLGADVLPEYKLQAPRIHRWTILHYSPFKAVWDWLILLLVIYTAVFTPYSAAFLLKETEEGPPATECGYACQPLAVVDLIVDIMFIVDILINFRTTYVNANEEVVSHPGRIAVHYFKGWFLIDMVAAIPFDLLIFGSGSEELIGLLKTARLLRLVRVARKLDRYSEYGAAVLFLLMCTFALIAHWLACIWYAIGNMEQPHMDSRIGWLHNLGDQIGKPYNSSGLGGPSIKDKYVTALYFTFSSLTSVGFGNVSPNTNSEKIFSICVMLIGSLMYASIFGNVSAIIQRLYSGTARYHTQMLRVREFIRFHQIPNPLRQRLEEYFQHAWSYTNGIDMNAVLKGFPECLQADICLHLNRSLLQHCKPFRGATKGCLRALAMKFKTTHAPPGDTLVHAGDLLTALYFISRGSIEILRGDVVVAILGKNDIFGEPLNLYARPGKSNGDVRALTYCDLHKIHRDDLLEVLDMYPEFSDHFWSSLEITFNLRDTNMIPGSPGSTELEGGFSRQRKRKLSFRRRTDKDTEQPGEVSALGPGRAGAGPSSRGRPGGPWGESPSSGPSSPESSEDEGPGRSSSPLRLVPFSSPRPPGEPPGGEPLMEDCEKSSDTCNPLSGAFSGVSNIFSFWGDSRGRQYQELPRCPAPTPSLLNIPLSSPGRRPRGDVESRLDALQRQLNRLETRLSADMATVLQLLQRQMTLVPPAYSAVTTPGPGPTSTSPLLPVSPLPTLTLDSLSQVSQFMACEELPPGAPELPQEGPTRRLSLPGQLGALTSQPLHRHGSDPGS
Phosphatidylinositol 4,5-bisphosphate 3-kinase catalytic subunit delta isoform (Homo sapiens), sequence (O00329 whole entry, canonical isoform): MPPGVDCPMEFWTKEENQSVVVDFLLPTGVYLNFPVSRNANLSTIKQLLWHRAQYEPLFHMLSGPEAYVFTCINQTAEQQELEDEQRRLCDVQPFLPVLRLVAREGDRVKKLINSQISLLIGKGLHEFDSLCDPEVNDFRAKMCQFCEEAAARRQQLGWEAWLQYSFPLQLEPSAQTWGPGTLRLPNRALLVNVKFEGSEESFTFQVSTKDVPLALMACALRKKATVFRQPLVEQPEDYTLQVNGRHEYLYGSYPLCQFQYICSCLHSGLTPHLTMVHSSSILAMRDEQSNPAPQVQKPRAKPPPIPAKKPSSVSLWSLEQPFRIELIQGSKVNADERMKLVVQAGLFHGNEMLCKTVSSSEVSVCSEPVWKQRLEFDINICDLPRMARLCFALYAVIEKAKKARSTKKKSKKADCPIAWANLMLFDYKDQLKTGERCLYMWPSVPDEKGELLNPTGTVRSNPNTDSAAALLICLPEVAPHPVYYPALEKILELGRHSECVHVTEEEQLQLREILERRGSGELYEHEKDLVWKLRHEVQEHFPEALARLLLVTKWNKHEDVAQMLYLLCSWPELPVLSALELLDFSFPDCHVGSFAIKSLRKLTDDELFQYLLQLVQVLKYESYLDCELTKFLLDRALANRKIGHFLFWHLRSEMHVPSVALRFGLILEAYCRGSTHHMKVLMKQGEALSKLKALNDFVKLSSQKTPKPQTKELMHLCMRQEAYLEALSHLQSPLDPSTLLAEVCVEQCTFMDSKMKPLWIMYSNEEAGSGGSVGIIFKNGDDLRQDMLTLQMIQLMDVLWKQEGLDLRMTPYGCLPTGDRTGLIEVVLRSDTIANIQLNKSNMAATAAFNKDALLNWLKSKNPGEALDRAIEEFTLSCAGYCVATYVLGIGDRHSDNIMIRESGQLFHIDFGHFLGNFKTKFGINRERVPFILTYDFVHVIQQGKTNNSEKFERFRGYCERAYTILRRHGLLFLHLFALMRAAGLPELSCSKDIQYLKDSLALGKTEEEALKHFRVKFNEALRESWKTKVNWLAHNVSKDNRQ

Regarding `COC(=O)Nc1cc(C(F)(F)F)c(-c2nc(N3CCOCC3)c3cc(CN4CCN(S(C)(=O)=O)CC4)cn3n2)cn1` [RISOVALISIB], the CLint scaled in data set [1] stood at 16.9 mL/min/kg; in data set [8], 29 mL/min/kg; in data set [14] it was 3.05 mL/min/kg. In addition, the Activity in [2] is recorded as 37%; in data set [20] it was “Non-Toxic”. The half-life (as a rule, how long it takes for the measured level to halve) in data set [3] is 89.4 min; in data set [13] it was 43 min. Further, the inhibition entry in [4] was “Dose-dependent effect”. In addition, the pIC50 – broadly, the negative decadic logarithm of the IC50, by convention in mol/L – in [5] was less than 4.40; in [6], 8.08; in data set [7], more than 6.00; in data set [10], 5.99; in data set [15] it was more than 6.00; in data set [19], less than 4.52. Also, the pIC50 in [21] was 8.23; in [22] it was more than 6.00. For the same molecule, the inhibition result in data set [9], in data set [12] and in [17] was “Active” each time. Also, the Ratio IC50 in [11] came out at 38. In addition, the Tmax (commonly the time at which the peak concentration occurs) in data set [16] is 52.5 min. For the same molecule, the AUC(0-inf) (in general, total exposure, with the tail of the curve extrapolated) in data set [18] came out at 2750 ng·h/mL.

The values are drawn from ChEMBL document CHEMBL4732078 (Eur J Med Chem, 2021).
